In assay [1] the target is T1, Dual specificity protein kinase CLK1/CLK4 (Homo sapiens, UniProt Q9HAZ1+P49759). The experiment in a line: Inhibition of CLK1/4 in human T24 cells assessed as down regulation of HDAC1 expression at 15 uM after 3 days by Western blot analysis relative to control. The class given is cell-based. In short, it runs like this: (§1)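 T24 or MDA-MB-231 cells were grown in DMEM to 70% confluency. The medium was replaced with compound diluted in DMEM, and cells were kept 3 days. Total protein was immunoblotted with monoclonal antibodies in 3% BSA/PBS against EGFR, p70S6K α, PARP-1, ERK2, HDAC1, CD44, PCNA and GRP94.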

The subject of another assay is MDA-MB-231. The assay can be described thus: Cytotoxicity against human MDA-MB-231 cells assessed as growth inhibition after 5 days by MTT assay. The format is functional. Conditions: MDA-MB-231, 120 h. The method in brief:
(§2)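 They were seeded at 5000 cells per well onto compound or DMSO (0.2% final). Plates were kept 5 days at 37 °C in 5% CO2 with no medium change, then read by MTT.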

For assay [2], the target named is T1, Dual specificity protein kinase CLK1/CLK4. The experiment in a line: Inhibition of CLK1/4 in human T24 cells assessed as down regulation of HDAC1 expression after 3 days by Western blot analysis. The format is cell-based. In short, it runs like this:
as §1

The target is the same in assay [3]. The assay can be described thus: Inhibition of CLK1/4 in human MDA-MB-231 cells assessed as down regulation of S6 kinase expression at 20 uM after 3 days by Western blot analysis relative to control. The class given is cell-based. In short, it runs like this: as §1
Assay [4] has the same target. The experiment in a line: Inhibition of CLK1/4 in human MDA-MB-231 cells assessed as down regulation of EGFR expression at 10 uM after 3 days by Western blot analysis relative to control. The class given is cell-based. In short, it runs like this:
as §1

Assay [5] has the same target. The assay can be described thus: Inhibition of CLK1/4 in human MDA-MB-231 cells assessed as down regulation of S6 kinase expression at 10 uM after 3 days by Western blot analysis relative to control. The class given is cell-based. In short, it runs like this:
as §1

For assay [6] the target is unchanged. The experiment in a line: Inhibition of CLK1/4 in human T24 cells assessed as down regulation of EGFR expression at 10 uM after 3 days by Western blot analysis relative to control. The class given is cell-based. The method in brief:
as §1

Assay [7] has the same target. The experiment in a line: Inhibition of CLK1/4 in human MDA-MB-231 cells assessed as down regulation of EGFR expression at 5 uM after 3 days by Western blot analysis relative to control. The format is cell-based. The method in brief:
as §1

Assay [8] has the same target. The experiment in a line: Inhibition of CLK1/4 in human T24 cells assessed as down regulation of EGFR expression at 15 uM after 3 days by Western blot analysis relative to control. The format is cell-based. The method in brief: as §1
Assay [9] has as its target Dual specificity protein kinase CLK1 (Homo sapiens, UniProt P49759). The assay can be described thus: Inhibition of recombinant human GST-tagged Clk1 expressed in Escherichia coli at 100 nM using RS repeat substrate peptide after 15 mins in presence of [gamma-32]-ATP.
The target in assay [10] is T1, Dual specificity protein kinase CLK1/CLK4. The assay can be described thus: Inhibition of CLK1/4 in human MDA-MB-231 cells assessed as down regulation of EGFR expression at 20 uM after 3 days by Western blot analysis relative to control. The format is cell-based. The method in brief: as §1
Assay [11] has the same target. The experiment in a line: Inhibition of CLK1/4 in human MDA-MB-231 cells assessed as down regulation of S6 kinase expression at 5 uM after 3 days by Western blot analysis relative to control. The format is cell-based. In short, it runs like this: as §1
The next assay concerns T-24. The experiment in a line: Cytotoxicity against human T24 cells assessed as growth inhibition after 5 days by MTT assay. The class given is functional. Conditions: T-24, 120 h. The method in brief:
as §2

In assay [12] the target is T1, Dual specificity protein kinase CLK1/CLK4. The assay can be described thus: Inhibition of CLK1/4 in human T24 cells assessed as down regulation of EGFR expression at 5 uM after 3 days by Western blot analysis relative to control. The format is cell-based. In short, it runs like this: as §1
Assay [13] has the same target. The assay can be described thus: Inhibition of CLK1/4 in human MDA-MB-231 cells assessed as down regulation of S6 kinase expression at 2.5 uM after 3 days by Western blot analysis relative to control. The format is cell-based. The method in brief:
as §1

Assay [14] has the same target. The experiment in a line: Inhibition of CLK1/4 in human MDA-MB-231 cells assessed as down regulation of S6 kinase expression after 3 days by Western blot analysis. The format is cell-based. The method in brief:
as §1

Assay [15] has the same target. The assay can be described thus: Inhibition of CLK1/4 in human T24 cells assessed as down regulation of HDAC1 expression at 10 uM after 3 days by Western blot analysis relative to control. The format is cell-based. In short, it runs like this:
as §1

The target is the same in assay [16]. The assay can be described thus: Inhibition of CLK1/4 in human T24 cells assessed as down regulation of HDAC1 expression at 5 uM after 3 days by Western blot analysis relative to control. The class given is cell-based. The method in brief:
as §1

The target is the same in assay [17]. The assay can be described thus: Inhibition of CLK1/4 in human MDA-MB-231 cells assessed as down regulation of EGFR expression after 3 days by Western blot analysis. The class given is cell-based. In short, it runs like this:
as §1

Assay [18] has the same target. The experiment in a line: Inhibition of CLK1/4 in human T24 cells assessed as down regulation of EGFR expression after 3 days by Western blot analysis. The class given is cell-based. In short, it runs like this:
as §1

Assay [19] shares this target. The assay can be described thus: Inhibition of CLK1/4 in human MDA-MB-231 cells assessed as down regulation of EGFR expression at 2.5 uM after 3 days by Western blot analysis relative to control. The format is cell-based. The method in brief:
as §1

Dual specificity protein kinase CLK1, sequence (P49759 whole entry, looked up): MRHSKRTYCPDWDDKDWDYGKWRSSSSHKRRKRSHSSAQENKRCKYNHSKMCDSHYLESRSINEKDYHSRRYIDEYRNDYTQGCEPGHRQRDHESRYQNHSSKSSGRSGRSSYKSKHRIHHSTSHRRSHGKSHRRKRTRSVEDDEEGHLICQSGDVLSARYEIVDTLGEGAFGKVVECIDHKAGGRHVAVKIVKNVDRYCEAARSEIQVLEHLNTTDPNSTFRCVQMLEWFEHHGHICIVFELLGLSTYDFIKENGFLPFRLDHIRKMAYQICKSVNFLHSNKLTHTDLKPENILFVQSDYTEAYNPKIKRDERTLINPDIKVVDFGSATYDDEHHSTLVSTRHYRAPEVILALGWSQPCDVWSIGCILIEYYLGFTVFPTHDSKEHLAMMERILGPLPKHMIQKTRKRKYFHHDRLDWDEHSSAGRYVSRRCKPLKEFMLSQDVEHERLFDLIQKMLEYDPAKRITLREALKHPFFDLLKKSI

Regarding `COc1ccc2sc(C(=O)NCc3cccc(F)c3)cc2c1`, the inhibition in assay [1] amounted to 0%; in [3], 10.9%; in assay [4] it was 30.9%; in assay [5], 8%; in assay [6], 32.9%; in assay [7], 36.7%. Further, the inhibition in assay [8] was found to be 36.6%; in [9], 33.9%; in [10], 25.1%; in assay [11] it was 7.8%; in assay [12], 26%; in assay [13], 0%. Moreover, the inhibition in assay [15] was 16.1%; in assay [16], 13.7%; in [19], 13.1%. Besides, the GI50 in the assay on MDA-MB-231 and with T-24 was > 40 µM in each case. Further, the IC50 in assay [2] was > 15 µM; in assay [14], > 20 µM; in [17], > 20 µM; in assay [18], > 15 µM.

Values taken from ChEMBL document CHEMBL4014345, “Development of Selective Clk1 and -4 Inhibitors for Cellular Depletion of Cancer-Relevant Proteins” (J Med Chem, 2017).
